Experimental data: ChEMBL document CHEMBL5365533, “DNA major versus minor groove occupancy of monomeric and dimeric crystal violet derivatives. Toward structural correlations” (Bioorg Med Chem, 2023)
Calls of active or inactive are those of the source. No cut-off for these calls is given here.

Tests used:
[1] = system: Calf thymus DNA; test: Binding affinity to calf thymus DNA assessed as change in melting temperature by UV thermal denaturation assay; format: nucleic-acid assay; settings: Bos taurus
Procedure, shortened: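 CT DNA in 10 mM Tris-HCl pH 7.0 at a DNA:ligand ratio of 30:1, in 1 cm quartz cuvettes. Absorbance read every 2 °C from 25 to 95 °C, heating at 1 °C/min. Tm taken from first-derivative plots.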

[2] = system: Calf thymus DNA; test: Ratio of Kapp for displacement of ethidium bromide from calf thymus DNA/EtBr complex to Kapp for displacement of ethidium bromide from calf thymus DNA/EtBr in presence of netropsin; format: nucleic-acid assay; settings: Bos taurus
Procedure, shortened: (§1)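 Fluorescence titration of CT DNA (1.0 μM/bp) plus ethidium (0.5 μM), with or without netropsin or methyl green (0.5 μM each), against increasing ligand in 10 mM Tris-HCl pH 7.0. Excitation 520 nm, emission 590 nm, read after 3 min equilibration. C50 is the concentration giving 50% fluorescence loss; Kapp = 9.5×10^6 M⁻¹ × C_ethidium/C50.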

[3] = system: Calf thymus DNA; test: Binding affinity to calf thymus DNA assessed as hypochromic shift by UV spectroscopic analysis; format: nucleic-acid assay; settings: Bos taurus
Procedure, shortened: (§2)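 UV titration in 10 mM Tris-HCl pH 7.0 with ligand fixed at 5.0 μM and CT DNA:ligand ratios of 0:1, 1:1, 2:1, 5:1, 10:1 and 30:1.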

[4] = system: Calf thymus DNA; test: Binding affinity to calf thymus DNA assessed as bathochromic shift by UV spectroscopic analysis; format: nucleic-acid assay; settings: Bos taurus; procedure, shortened: as §2
[5] = Displacement of Ethidium bromide from cMyc (5'-CACGTG-3') hairpin DNA (unknown origin)/EtBr complex assessed as binding constant by crystal violet staining based analysis
[6] = system: Calf thymus DNA; test: Binding affinity to calf thymus DNA in Tris-HCl buffer at pH 7.0 assessed as rigidification of DNA from intercalation of drug incubated for 30 mins by Ostwald viscometer analysis; format: nucleic-acid assay; settings: Bos taurus
Procedure, shortened: (§3)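 Ostwald viscometer at 23.0 ± 1 °C. CT DNA held at 300 μM/bp in 10 mM Tris-HCl pH 7.0 with ligand or ethidium at 0–26 μM, incubated 30 min before timing flow. (η/η0)^1/3 plotted against [ligand]/[DNA]; three replicates, SD shown.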

[7] = Binding affinity to DDD hairpin DNA (unknown origin) in Tris-HCl buffer at pH 5.0 assessed as negative induced CD bands formation at 310nm at 1 mM incubated for 5 mins by CD spectra analysis
Procedure, shortened: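 Ligand (1 mM stock) added in small aliquots to DDD hairpin (8.8 μM) in 10 mM Tris-HCl pH 5.0; mixed by inversion and incubated 5 min at 20 °C. CD recorded 215–350 nm in 0.5 nm steps as the average of three scans.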

[8] = system: DNA; test: Displacement of Ethidium bromide from (AT)5 (5'-GGGATATA-TATATCCC-3') DNA (unknown origin)/EtBr complex assessed as decrease in initial absorbance of DNA by crystal violet staining based analysis; format: nucleic-acid assay
[9] = system: Calf thymus DNA; test: Binding affinity to calf thymus DNA in Tris-HCl buffer at pH 7.0 assessed as change in entropy at 100 uM by isothermal titration […] analysis; format: nucleic-acid assay; settings: Bos taurus
Procedure, shortened: (§4)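 ITC of CT DNA (100 μM/bp in cell) titrated with ligand (100 μM in syringe), 10 mM Tris-HCl pH 7.0; 25 injections of 10 μL at 30 °C, or for one ligand 50 injections of 5 μL at 27 °C. Buffer-into-DNA heats subtracted; single-site model gives K, N, ΔH and ΔS.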

[10] = system: AT rich DNA; test: Displacement of Ethidium bromide from AT3 (5'-ATATAT-3') hairpin DNA (unknown origin)/EtBr complex assessed as binding constant by crystal violet staining based analysis; format: nucleic-acid assay
[11] = system: Calf thymus DNA; test: Binding affinity to calf thymus DNA in Tris-HCl buffer at pH 7.0 assessed as minimal change in viscosity at 2 to 26 uM incubated for 30 mins by Ostwald viscometer analysis; format: nucleic-acid assay; settings: Bos taurus, dose 2-26 µM; procedure, shortened: as §3
[12] = system: Calf thymus DNA; test: Ratio of Kapp for displacement of ethidium bromide from calf thymus DNA/EtBr complex to Kapp for displacement of ethidium bromide from calf thymus DNA/EtBr in presence of methyl green; format: nucleic-acid assay; settings: Bos taurus; procedure, shortened: as §1
[13] = system: DNA; test: Displacement of Ethidium bromide from A5T5 (5'-GGGAAAAATTTTTCCCCC-3') DNA (unknown origin)/EtBr complex assessed as decrease in initial absorbance of DNA by crystal violet staining based analysis; format: nucleic-acid assay
[14] = system: Calf thymus DNA; test: Binding affinity to calf thymus DNA in Tris-HCl buffer at pH 7.0 assessed as change in enthalpy at 100 uM by isothermal titration […] analysis; format: nucleic-acid assay; settings: Bos taurus; procedure, shortened: as §4
[15] = Displacement of Ethidium bromide from G5C5 (5'-AAAGGGGG-CCCCCTTT-3') DNA (unknown origin)/EtBr complex assessed as decrease in initial absorbance of DNA by crystal violet staining based analysis
[16] = Binding affinity to DDD (5-CGAATT-3') hairpin DNA (unknown origin) assessed as binding constant by isothermal titration calorimetry
[17] = system: Calf thymus DNA; test: Binding affinity to calf thymus DNA in Tris-HCl buffer at pH 7.0 assessed as differential groove occupancy at 100 uM by ITC analysis; format: nucleic-acid assay; settings: Bos taurus; procedure, shortened: as §4
[18] = Binding affinity to DDD hairpin DNA (unknown origin) assessed as binding constant at 100 uM by ITC analysis
Procedure, shortened: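 Isothermal titration calorimetry of DDD hairpin (10 μM in cell) titrated with ligand (100 μM in syringe), 10 mM Tris-HCl pH 7.0, 30 °C; 25 injections of 10 μL. Heats of dilution subtracted; single-site binding model fitted; K averaged from triplicate experiments.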

[19] = Displacement of Ethidium bromide from STAT6 (5'-TCCTAG-3') hairpin DNA (unknown origin)/EtBr complex assessed as binding constant by crystal violet staining based analysis
[20] = Displacement of Ethidium bromide from NFAT1 (5-GAAAAA-3') hairpin DNA (unknown origin)/EtBr complex assessed as binding constant by crystal violet staining based analysis
[21] = system: Calf thymus DNA; test: Binding affinity to calf thymus DNA in Tris-HCl buffer at pH 7.0 assessed as lengthening of DNA from intercalation of drug incubated for 30 mins by Ostwald viscometer analysis; format: nucleic-acid assay; settings: Bos taurus; procedure, shortened: as §3

ΔTm [1]: 2.8 °C
Ratio [2]: 1.3
Activity [3]: Active
Activity [4]: Active
K [5]: 1.26e+06 M⁻¹
Activity [6]: Active
Activity [7]: Active
C50 [8]: 1.57 µM
deltaS [9]: 0.122 kcal/mol
K [10]: 0.21 10^5/M
Activity [11]: Dose-Dependent Effect
Ratio [12]: > 8
C50 [13]: 1.86 µM
deltaH [14]: 29.7 kcal/mol
C50 [15]: 2.05 µM
K [16]: 14.6 10^5/M
Activity [17]: Active
K [18]: 14.6 10^5/M
K [19]: 1.06 10^5/M
K [20]: 0.19 10^5/M
Activity [21]: Active
SMILES: Cc1cc(N(C)C)cc(C)c1C(=C1C=CC(=[N+](C)C)C=C1)c1ccc(N(C)C)cc1
